In the RNAGym collection of RNA variant scans (doi:10.1126/science.aae0568):
Variants at the floor of the assay were thinned out.

B1: tRNA (parent)
chain: GUUCCGUUGGCGUAAUGGUAACGCGUCUCCCUCCUAAGGAGAAGACUGCGGGUUCGAGUCCCGUACGGAACG

Variants of: B1
Test: yeast fitness relative to wild type (ratio to wild type); higher = fitter; tRNA-Arg(CCU), competitive growth, 37 C, YPD
Procedure, shortened: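 The tRNA-Arg(CCU) gene variants were made by chemical synthesis with a 3% per-site mutation rate at 69 sites and inserted at the native genomic locus of Saccharomyces cerevisiae. After pooling, the strains were competed in YPD at 37°C for 24 hours in six parallel replicates. Gene amplicons from the start population and each end population were read by 100-nucleotide paired-end sequencing, and Darwinian fitness relative to wild type was taken from genotype frequency changes. Genotypes needed ≥ 100 starting reads, and estimates < 0.5 were set to 0.5.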

Row | Variant | yeast fitness
1 | G10C C24A G51A A65G A70C | 0.55
2 | U3A C4U C5U G48C C49A G67C A70U | 0.663
3 | G9C A57C | 0.56
4 | A15U C46U C66U A69G | ≤ 0.5
5 | A21C A40G | 0.818
6 | C24U G68C A70U | ≤ 0.5
7 | C5U U19C G67C A70U | ≤ 0.5
8 | C4G A20C A40G G52C | 0.6
9 | G18C A21C C27U A37U | ≤ 0.5
10 | G17A U19A C24U G25C | ≤ 0.5
11 | U2A C24U C29U C33U C34G A42U G58A | 0.56
12 | C5U A37G G56C | 0.533
13 | G9A C24U A65C | 0.536
14 | A20G G25C | 0.985
15 | U53C G58C | 0.977
16 | A14U C31G G38A | 0.657
17 | C22U G25A G50A A69U | ≤ 0.5
18 | U16A G50C C55U U59G C66U G67A | ≤ 0.5
19 | U2G A36G G51A | ≤ 0.5
20 | G6A G56A | 0.852
21 | U16C A40U A57C A70U | 0.585

Row | Variant | yeast fitness
22 | A21G G56C C62A | ≤ 0.5
23 | U13C G67U | 0.719
24 | C22U C31G C49U C66U G67A | 0.563
25 | G18C C24A A57C C66U A69C | ≤ 0.5
26 | U3C C46A A70C | 1.12
27 | A14U A42C G52A G56C | ≤ 0.5
28 | U13C C31U C55G G67C | ≤ 0.5
29 | U47A G67C | 0.88
30 | U7A A14C A20G C66G | ≤ 0.5
31 | G6C U7C G9C C66U | 0.546
32 | U35G U53G | 0.592
33 | U2G U13C A21G U35A C55U A70G | ≤ 0.5
34 | U28C C46G | 1.08
35 | A15C U28A | 0.622
36 | A20G C34A A57U | ≤ 0.5
37 | A15G G38C C49U | 0.544
38 | C30U C61G | 0.671
39 | A21U A40U A45U | 0.625
40 | C5G A45U G68C | ≤ 0.5
41 | A43G A57C | 0.525
42 | A42C C60U | 0.749

Row | Variant | yeast fitness
43 | C31A A37U C49A | 0.745
44 | G56C A69C | 0.818
45 | U3G G17A C27G C33U A45G | ≤ 0.5
46 | G12A C61U | 0.924
47 | G25A G44C | 1.04
48 | G44C C66U | 0.692
49 | A20C C22G C33U A45U | ≤ 0.5
50 | G23A U59C | 0.799
51 | C30G C31G G38C C46G C49U | 0.532
52 | U53A C62G | 0.598
53 | G25A C29A A42G | ≤ 0.5
54 | A45C U59G | 0.713
55 | C5A A20C A57U | ≤ 0.5
56 | U2C C29U A37G A65G | ≤ 0.5
57 | C49U U59G C60U | ≤ 0.5
58 | C62U G63A | 0.719
59 | C4G C29G | 0.69
60 | U19A G25C C33A A37G G68A | ≤ 0.5
61 | C24U C30A U35C U59C G63A | ≤ 0.5
62 | C24A C34A A37G A57G A65G | 0.544
63 | A43C C49A | 0.631

Row | Variant | yeast fitness
64 | G10C A14G | 0.569
65 | U2G G18A C29G C31G G52A | ≤ 0.5
66 | C31U A69C | 1.04
67 | U8A G38A | 0.652
68 | C4A C27U C60G | ≤ 0.5
69 | U2C G12A U19C A21U G58C | 0.603
70 | G38C U64A C66U | ≤ 0.5
71 | U3A U19C C29A A36U | ≤ 0.5
72 | U3G G44C C55G | ≤ 0.5
73 | A21G G25A A42C | 0.707
74 | C29A A45C C46G G68C | ≤ 0.5
75 | C5G G17A A20C C49G A69C | ≤ 0.5
76 | G6A G63C | 0.727
77 | A15C U35C A42G G67U | ≤ 0.5
78 | C27G G68C | 0.65
79 | G12A A14C A20C A42G G44A | ≤ 0.5
80 | C4U U16A A37U A65U | ≤ 0.5
81 | U53C C60G | 0.784
82 | G10C C34U | 0.565
83 | U2C C27G U28A A43U C61A C62U A65U A69C | ≤ 0.5
